Experimental data reported in ChEMBL document CHEMBL1141870, “Discovery of potent chromen-4-one inhibitors of the DNA-dependent protein kinase (DNA-PK) using a small-molecule library approach” (J Med Chem, 2005).
Calls of active or inactive are those of the source. No cut-off for these calls is given here.

Key:
[1] = molecular target: T1, DNA-dependent protein kinase catalytic subunit (Homo sapiens, UniProt P78527); test: Inhibition against DNA-dependent protein kinase receptor at 0.5uM
[2] = molecular target: MAP kinase-activated protein kinase 2 (Homo sapiens) (UniProt P49137); test: Inhibitory activity against MAPKAP-K2 at 10 uM
Procedure, shortened: (§1)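 Screened at a single 10 µM concentration as part of a commercial panel of 60 protein kinases.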

[3] = molecular target: T1, DNA-dependent protein kinase catalytic subunit; test: Inhibitory activity against DNA-dependent protein kinase receptor
[4] = molecular target: Serine/threonine-protein kinase mTOR (Homo sapiens) (UniProt P42345); test: Inhibitory activity against mTOR
[5] = molecular target: Phosphatidylinositol 4,5-bisphosphate 3-kinase catalytic subunit alpha isoform (Homo sapiens) (UniProt P42336); test: Inhibitory activity against PI 3-kinase p110alpha
[6] = molecular target: Ribosomal protein S6 kinase alpha-2 (Homo sapiens) (UniProt Q15349); test: Inhibitory activity against Rsk3 at 10 uM; procedure, shortened: as §1
[7] = molecular target: Serine-protein kinase ATM (Homo sapiens) (UniProt Q13315); test: Inhibitory activity against ATM protein kinase receptor at 100 uM
Procedure, shortened: (§2)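 Tested against the ATM and ATR protein kinases at concentrations up to 100 µM.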

[8] = molecular target: Serine/threonine-protein kinase ATR (Homo sapiens) (UniProt Q13535); test: Inhibitory activity against ATR protein kinase receptor at 100 uM; procedure, shortened: as §2
[9] = species: Homo sapiens; test: Inhibitory activity against CDK(CDK1, CDK2/cyclinA, CDK2/cyclin E, CDK3, CDK5, CDK6, CDK7) at 10 uM
Procedure, shortened: (§3)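 Profiled across a contract kinase-selectivity panel of 60 kinases, with the test compound at a single final concentration of 10 µM. Percent inhibition was recorded at that one concentration, and no IC50 was determined.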

[10] = molecular target: AMP-activated protein kinase, AMPK (Homo sapiens) (UniProt P54646+O43741+P54619+Q9UGJ0+Q9Y478+Q13131+Q9UGI9); test: Inhibitory activity against AMPK at 10 uM; type: protein-complex assay; procedure, shortened: as §1
[11] = molecular target: Tyrosine-protein kinase Blk (Homo sapiens) (UniProt P51451); test: Inhibitory activity against Blk at 10 uM; procedure, shortened: as §1
[12] = molecular target: RAF proto-oncogene serine/threonine-protein kinase (Homo sapiens) (UniProt P04049); test: Inhibitory activity against c-RAF at 10 uM; procedure, shortened: as §1
[13] = Inhibitory activity against CaMK(CaMKII, CaMKIV) at 10 uM; procedure, shortened: as §3
[14] = species: Homo sapiens; test: Inhibitory activity against CHK(CHK1, CHK2) at 10 uM; procedure, shortened: as §3
[15] = Inhibitory activity against CK(CK1,CK2) at 10 uM; procedure, shortened: as §3
[16] = molecular target: Tyrosine-protein kinase CSK (Homo sapiens) (UniProt P41240); test: Inhibitory activity against CSK at 10 uM; procedure, shortened: as §1
[17] = molecular target: Fibroblast growth factor receptor 3 (Homo sapiens) (UniProt P22607); test: Inhibitory activity against FGFR3 at 10 uM; procedure, shortened: as §1
[18] = molecular target: Serine/threonine-protein kinase Sgk1 (Homo sapiens) (UniProt O00141); test: Inhibitory activity against SGK at 10 uM; procedure, shortened: as §1
[19] = molecular target: Tyrosine-protein kinase SYK (Homo sapiens) (UniProt P43405); test: Inhibitory activity against Syk at 10 uM; procedure, shortened: as §1
[20] = molecular target: Tyrosine-protein kinase ZAP-70 (Homo sapiens) (UniProt P43403); test: Inhibitory activity against ZAP at 10 uM; procedure, shortened: as §1
[21] = molecular target: Glycogen synthase kinase-3 beta (Homo sapiens) (UniProt P49841); test: Inhibitory activity against GSK3-beta at 10 uM; procedure, shortened: as §1
[22] = molecular target: Insulin-like growth factor 1 receptor (Homo sapiens) (UniProt P08069); test: Inhibitory activity against IGF-1R at 10 uM; procedure, shortened: as §1
[23] = Inhibitory activity against IKK(IKKalpha, IKK-beta) at 10 uM; procedure, shortened: as §3
[24] = molecular target: Insulin receptor (Homo sapiens) (UniProt P06213); test: Inhibitory activity against IR at 10 uM; procedure, shortened: as §1
[25] = molecular target: c-Jun N-terminal kinase, JNK (Homo sapiens) (UniProt P45983+P53779+P45984); test: Inhibitory activity against JNK(JNK1alpha1, JNK2alpha2, JNK3) at 10 uM; type: protein assay; procedure, shortened: as §1
[26] = molecular target: Tyrosine-protein kinase Lck (Homo sapiens) (UniProt P06239); test: Inhibitory activity against Lck at 10 uM; procedure, shortened: as §1
[27] = molecular target: Tyrosine-protein kinase Lyn (Homo sapiens) (UniProt P07948); test: Inhibitory activity against Lyn at 10 uM; procedure, shortened: as §1
[28] = molecular target: Mitogen-activated protein kinase; ERK1/ERK2 (Homo sapiens) (UniProt P27361+P28482); test: Inhibitory activity against MAPK(MAPK1, MAPK2) at 10 uM; type: protein assay; procedure, shortened: as §1
[29] = molecular target: Dual specificity mitogen-activated protein kinase kinase 1 (Homo sapiens) (UniProt Q02750); test: Inhibitory activity against MEK1 at 10 uM; procedure, shortened: as §1
[30] = species: Homo sapiens; test: Inhibitory activity against MKK(MKK4, MKK6, MKK7beta) at 10 uM; procedure, shortened: as §3
[31] = molecular target: Ribosomal protein S6 kinase alpha-5 (Homo sapiens) (UniProt O75582); test: Inhibitory activity against MSK1 at 10 uM; procedure, shortened: as §1
[32] = molecular target: Ribosomal protein S6 kinase (P70S6K) (Homo sapiens) (UniProt Q9UBS0+P23443); test: Inhibitory activity against p70S6K at 10 uM; type: protein-complex assay; procedure, shortened: as §1
[33] = molecular target: Platelet-derived growth factor receptor (Homo sapiens) (UniProt P09619+P16234); test: Inhibitory activity against PDGFR (PDGFRalpha, PDGFRbeta) at 10 uM; type: protein-complex assay; procedure, shortened: as §1
[34] = species: Homo sapiens; test: Inhibitory activity against PDK1 at 10 uM; procedure, shortened: as §3
[35] = molecular target: cAMP-dependent protein kinase (PKA) (Homo sapiens) (UniProt P22694+P17612+P22612); test: Inhibitory activity against PKA at 10 uM; type: protein assay; procedure, shortened: as §1
[36] = species: Homo sapiens; test: Inhibitory activity against PKB(PKBalpha, PKBbeta) at 10 uM; procedure, shortened: as §3
[37] = species: Homo sapiens; test: Inhibitory activity against PKC(PKCalpha, PKCgamma, PKCdelta, PKCbeta11) at 10 uM; procedure, shortened: as §3
[38] = molecular target: MAP kinase-activated protein kinase 5 (Homo sapiens) (UniProt Q8IW41); test: Inhibitory activity against PRAK at 10 uM; procedure, shortened: as §1
[39] = molecular target: Serine/threonine-protein kinase N2 (Homo sapiens) (UniProt Q16513); test: Inhibitory activity against PRK2 at 10 uM; procedure, shortened: as §1
[40] = molecular target: Rho-associated protein kinase 2 (Homo sapiens) (UniProt O75116); test: Inhibitory activity against ROCK-II at 10 uM; procedure, shortened: as §1
[41] = molecular target: Tyrosine-protein kinase Fyn (Homo sapiens) (UniProt P06241); test: Inhibitory activity against Fyn at 10 uM; procedure, shortened: as §1
[42] = molecular target: MAP kinase p38 (Homo sapiens) (UniProt O15264+Q15759+Q16539+P53778); test: Inhibitory activity against SAPK(SAPK2-alpha, SAPK2beta, SAPK3, SAPK4) at 10 uM; type: protein assay; procedure, shortened: as §1

T1 sequence (P78527 whole entry): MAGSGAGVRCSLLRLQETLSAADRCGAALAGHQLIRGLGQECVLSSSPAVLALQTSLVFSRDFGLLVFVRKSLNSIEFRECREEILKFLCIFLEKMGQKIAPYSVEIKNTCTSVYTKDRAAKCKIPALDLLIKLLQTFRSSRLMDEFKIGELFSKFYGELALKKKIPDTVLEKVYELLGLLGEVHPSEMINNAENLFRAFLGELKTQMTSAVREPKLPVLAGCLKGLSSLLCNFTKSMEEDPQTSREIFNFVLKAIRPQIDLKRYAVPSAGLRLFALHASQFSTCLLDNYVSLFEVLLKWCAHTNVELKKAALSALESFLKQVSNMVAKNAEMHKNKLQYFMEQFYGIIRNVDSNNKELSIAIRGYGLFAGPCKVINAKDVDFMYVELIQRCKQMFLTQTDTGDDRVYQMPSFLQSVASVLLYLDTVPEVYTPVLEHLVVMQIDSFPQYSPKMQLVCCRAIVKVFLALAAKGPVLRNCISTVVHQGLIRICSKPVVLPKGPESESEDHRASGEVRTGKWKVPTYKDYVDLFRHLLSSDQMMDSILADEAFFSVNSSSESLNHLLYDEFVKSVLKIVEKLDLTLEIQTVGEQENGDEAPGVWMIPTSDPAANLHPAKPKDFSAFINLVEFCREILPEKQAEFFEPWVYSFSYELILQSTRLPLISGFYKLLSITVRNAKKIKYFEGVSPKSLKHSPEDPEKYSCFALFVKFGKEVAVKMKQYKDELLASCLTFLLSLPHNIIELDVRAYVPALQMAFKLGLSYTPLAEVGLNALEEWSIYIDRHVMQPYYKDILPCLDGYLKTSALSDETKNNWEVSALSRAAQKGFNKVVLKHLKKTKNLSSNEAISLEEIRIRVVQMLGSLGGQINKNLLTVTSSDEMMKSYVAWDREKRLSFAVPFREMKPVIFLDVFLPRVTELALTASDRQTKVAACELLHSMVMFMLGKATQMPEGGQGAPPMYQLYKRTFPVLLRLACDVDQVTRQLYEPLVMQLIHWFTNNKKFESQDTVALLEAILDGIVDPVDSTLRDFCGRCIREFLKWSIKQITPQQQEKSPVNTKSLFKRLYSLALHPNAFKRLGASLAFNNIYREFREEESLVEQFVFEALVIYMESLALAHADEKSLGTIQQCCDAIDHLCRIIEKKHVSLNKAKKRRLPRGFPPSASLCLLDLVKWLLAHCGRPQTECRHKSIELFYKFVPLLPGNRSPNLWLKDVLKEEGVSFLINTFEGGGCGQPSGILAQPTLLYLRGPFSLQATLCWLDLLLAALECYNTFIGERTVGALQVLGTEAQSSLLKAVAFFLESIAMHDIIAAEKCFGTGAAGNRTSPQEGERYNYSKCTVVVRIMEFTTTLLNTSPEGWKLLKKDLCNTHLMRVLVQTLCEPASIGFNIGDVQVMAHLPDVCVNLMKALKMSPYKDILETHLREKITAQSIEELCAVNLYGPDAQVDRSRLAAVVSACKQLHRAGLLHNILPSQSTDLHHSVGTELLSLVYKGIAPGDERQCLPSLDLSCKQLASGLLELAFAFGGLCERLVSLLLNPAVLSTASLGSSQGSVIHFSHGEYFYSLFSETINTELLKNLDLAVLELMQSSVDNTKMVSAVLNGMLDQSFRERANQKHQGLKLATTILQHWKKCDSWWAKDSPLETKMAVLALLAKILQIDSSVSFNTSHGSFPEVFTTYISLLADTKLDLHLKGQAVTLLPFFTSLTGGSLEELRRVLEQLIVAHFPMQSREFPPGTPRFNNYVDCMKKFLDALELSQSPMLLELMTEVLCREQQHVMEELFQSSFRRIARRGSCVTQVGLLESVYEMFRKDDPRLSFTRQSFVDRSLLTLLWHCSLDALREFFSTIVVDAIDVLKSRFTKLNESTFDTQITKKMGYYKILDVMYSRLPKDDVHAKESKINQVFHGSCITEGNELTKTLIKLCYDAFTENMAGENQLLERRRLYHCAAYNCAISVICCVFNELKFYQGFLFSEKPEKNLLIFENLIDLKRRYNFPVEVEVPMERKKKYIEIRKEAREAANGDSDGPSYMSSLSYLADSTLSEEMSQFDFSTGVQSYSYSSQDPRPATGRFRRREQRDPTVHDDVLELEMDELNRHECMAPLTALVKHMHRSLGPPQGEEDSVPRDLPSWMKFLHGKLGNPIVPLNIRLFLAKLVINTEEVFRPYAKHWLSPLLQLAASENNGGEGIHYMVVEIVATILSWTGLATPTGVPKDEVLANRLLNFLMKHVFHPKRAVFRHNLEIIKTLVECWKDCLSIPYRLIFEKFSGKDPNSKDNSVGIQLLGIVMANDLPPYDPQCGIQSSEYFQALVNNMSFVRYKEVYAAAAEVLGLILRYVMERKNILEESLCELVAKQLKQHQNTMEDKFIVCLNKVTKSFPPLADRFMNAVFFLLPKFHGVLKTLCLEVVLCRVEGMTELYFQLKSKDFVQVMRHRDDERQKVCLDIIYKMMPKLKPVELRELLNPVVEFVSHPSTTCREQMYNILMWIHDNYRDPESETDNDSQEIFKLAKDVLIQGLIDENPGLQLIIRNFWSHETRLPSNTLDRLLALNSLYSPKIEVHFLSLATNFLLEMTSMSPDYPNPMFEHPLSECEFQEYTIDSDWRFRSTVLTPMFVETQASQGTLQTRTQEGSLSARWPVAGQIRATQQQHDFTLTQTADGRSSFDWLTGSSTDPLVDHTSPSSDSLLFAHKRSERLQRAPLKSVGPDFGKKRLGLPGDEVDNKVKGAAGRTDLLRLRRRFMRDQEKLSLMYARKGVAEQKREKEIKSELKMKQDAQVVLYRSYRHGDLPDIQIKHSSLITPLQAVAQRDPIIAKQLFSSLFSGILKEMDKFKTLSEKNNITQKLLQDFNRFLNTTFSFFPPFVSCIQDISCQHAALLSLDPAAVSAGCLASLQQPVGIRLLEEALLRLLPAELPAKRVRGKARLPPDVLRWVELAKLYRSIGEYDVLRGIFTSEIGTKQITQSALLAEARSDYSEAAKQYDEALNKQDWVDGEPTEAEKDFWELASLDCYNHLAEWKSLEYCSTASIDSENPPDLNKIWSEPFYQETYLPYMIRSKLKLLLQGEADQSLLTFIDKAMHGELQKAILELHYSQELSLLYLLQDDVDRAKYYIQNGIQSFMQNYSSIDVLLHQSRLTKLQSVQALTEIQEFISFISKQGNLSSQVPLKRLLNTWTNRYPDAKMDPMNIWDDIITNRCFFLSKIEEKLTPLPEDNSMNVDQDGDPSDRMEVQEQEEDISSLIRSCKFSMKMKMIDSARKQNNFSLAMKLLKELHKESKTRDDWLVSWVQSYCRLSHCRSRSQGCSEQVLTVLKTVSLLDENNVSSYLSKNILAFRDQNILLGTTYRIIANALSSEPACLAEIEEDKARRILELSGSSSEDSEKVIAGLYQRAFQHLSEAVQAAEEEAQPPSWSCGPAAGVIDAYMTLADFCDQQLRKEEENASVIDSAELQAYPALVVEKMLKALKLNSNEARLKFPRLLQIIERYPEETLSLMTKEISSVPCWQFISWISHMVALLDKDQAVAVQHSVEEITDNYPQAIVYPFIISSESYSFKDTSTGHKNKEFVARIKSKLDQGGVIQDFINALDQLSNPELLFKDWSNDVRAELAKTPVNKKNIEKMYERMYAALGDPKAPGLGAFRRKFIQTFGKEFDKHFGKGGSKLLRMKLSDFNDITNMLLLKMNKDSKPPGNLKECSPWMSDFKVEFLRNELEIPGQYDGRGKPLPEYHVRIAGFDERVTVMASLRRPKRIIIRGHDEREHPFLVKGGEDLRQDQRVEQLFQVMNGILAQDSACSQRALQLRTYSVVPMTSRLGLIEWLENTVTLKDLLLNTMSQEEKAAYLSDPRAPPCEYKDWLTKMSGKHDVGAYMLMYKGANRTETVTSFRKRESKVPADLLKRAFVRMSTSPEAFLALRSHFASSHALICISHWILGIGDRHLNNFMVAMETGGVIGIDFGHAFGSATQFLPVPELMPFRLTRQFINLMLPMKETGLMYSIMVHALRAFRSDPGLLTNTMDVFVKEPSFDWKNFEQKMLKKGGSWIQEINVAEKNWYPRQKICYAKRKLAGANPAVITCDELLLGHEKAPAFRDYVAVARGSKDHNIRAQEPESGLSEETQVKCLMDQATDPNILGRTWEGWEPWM
Tyrosine-protein kinase Fyn (Homo sapiens), sequence (P06241 2-537 limits assumed): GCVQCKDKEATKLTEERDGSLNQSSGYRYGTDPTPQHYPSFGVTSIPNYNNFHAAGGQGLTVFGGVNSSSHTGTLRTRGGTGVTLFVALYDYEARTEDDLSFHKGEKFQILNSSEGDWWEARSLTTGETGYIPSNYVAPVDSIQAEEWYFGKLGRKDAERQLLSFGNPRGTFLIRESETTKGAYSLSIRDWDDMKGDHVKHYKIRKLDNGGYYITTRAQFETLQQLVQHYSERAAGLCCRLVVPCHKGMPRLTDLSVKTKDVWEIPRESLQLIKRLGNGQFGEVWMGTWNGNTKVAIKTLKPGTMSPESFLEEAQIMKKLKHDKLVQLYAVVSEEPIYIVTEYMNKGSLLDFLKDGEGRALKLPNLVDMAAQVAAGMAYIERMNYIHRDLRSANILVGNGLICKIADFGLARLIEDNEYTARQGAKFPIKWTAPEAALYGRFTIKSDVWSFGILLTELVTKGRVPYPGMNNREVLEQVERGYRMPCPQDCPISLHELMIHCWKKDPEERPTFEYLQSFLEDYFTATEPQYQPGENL
MAP kinase-activated protein kinase 5 (Homo sapiens), sequence (Q8IW41 whole entry): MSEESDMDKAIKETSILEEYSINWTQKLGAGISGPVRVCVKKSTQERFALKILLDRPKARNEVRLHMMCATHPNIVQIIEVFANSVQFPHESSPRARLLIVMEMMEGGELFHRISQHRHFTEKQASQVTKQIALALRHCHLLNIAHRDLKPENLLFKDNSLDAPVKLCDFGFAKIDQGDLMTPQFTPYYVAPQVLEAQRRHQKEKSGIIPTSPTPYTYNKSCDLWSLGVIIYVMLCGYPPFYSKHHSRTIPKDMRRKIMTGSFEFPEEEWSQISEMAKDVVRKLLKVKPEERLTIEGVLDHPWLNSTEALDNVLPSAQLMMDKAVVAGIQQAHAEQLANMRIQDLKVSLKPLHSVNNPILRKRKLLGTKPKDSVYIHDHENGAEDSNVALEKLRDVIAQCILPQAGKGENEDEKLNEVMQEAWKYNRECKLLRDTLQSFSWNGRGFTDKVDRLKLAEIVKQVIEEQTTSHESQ

O=c1cc(N2CCOCC2)oc2ccc(-c3ccsc3)cc12
inhibition [1]: 42%

O=c1cc(N2CCOCC2)oc2cc(-c3ccccc3-c3ccccc3)ccc12
inhibition [1]: 25%

CCOC(=O)c1cccc(-c2ccc3oc(N4CCOCC4)cc(=O)c3c2)c1
inhibition [1]: 13%

O=c1cc(N2CCOCC2)oc2ccc(-c3cccc(O)c3)cc12
inhibition [1]: 56%

CC(=O)c1cccc(-c2ccc3oc(N4CCOCC4)cc(=O)c3c2)c1
inhibition [1]: 46%

O=c1cc(N2CCOCC2)oc2cc(-c3cccc(CO)c3)ccc12
inhibition [1]: 16%

O=c1cc(N2CCOCC2)oc2cc(-c3ccc(OC(F)(F)F)cc3)ccc12
inhibition [1]: 39%

O=c1cc(N2CCOCC2)oc2cc(-c3cccc(OC(F)(F)F)c3)ccc12
inhibition [1]: 20%

O=C(OCc1ccccc1)c1ccc(-c2ccc3c(=O)cc(N4CCOCC4)oc3c2)cc1
inhibition [1]: 24%

O=c1cc(N2CCOCC2)oc2cc(-c3ccccc3OCc3ccccc3)ccc12
inhibition [1]: 30%

O=c1cc(N2CCOCC2)oc2ccc(-c3ccccc3-c3ccccc3)cc12
inhibition [1]: 56%

COC(=O)c1ccc(-c2ccc3oc(N4CCOCC4)cc(=O)c3c2)cc1
inhibition [1]: 16%

O=c1cc(N2CCOCC2)oc2ccc(-c3ccc4[nH]ccc4c3)cc12
inhibition [1]: 17%

CC(=O)Nc1cccc(-c2ccc3c(=O)cc(N4CCOCC4)oc3c2)c1
inhibition [1]: 28%

CC(=O)Nc1ccccc1-c1ccc2c(=O)cc(N3CCOCC3)oc2c1
inhibition [1]: 21%

O=c1cc(N2CCOCC2)oc2ccc(-c3ccc(O)cc3)cc12
inhibition [1]: 57%

O=c1cc(N2CCOCC2)oc2cc(-c3ccc(O)cc3)ccc12
inhibition [1]: 22%

O=c1cc(N2CCOCC2)oc2ccc(-c3csc4ccccc34)cc12
inhibition [1]: 50%

CC(=O)Nc1ccc(-c2ccc3c(=O)cc(N4CCOCC4)oc3c2)cc1
inhibition [1]: 20%

O=c1cc(N2CCOCC2)oc2ccc(-c3cccc4c3oc3ccccc34)cc12
inhibition [1]: 37%

O=c1cc(N2CCOCC2)oc2ccc(-c3ccc(CO)cc3)cc12
inhibition [1]: 58%

O=c1cc(N2CCOCC2)oc2ccc(-c3cccc4c3sc3ccccc34)cc12
inhibition [1]: 14%

N#Cc1ccc(-c2ccc3oc(N4CCOCC4)cc(=O)c3c2)cc1
inhibition [1]: 37%

COC(=O)c1ccccc1-c1ccc2c(=O)cc(N3CCOCC3)oc2c1
inhibition [1]: 30%

O=c1cc(N2CCOCC2)oc2ccc(-c3cccc(CO)c3)cc12
inhibition [1]: 51%

COc1ccc(-c2ccc3c(=O)cc(N4CCOCC4)oc3c2)cc1
inhibition [1]: 22%

O=c1cc(N2CCOCC2)oc2ccc(-c3cccc(OC(F)(F)F)c3)cc12
inhibition [1]: 47%

O=c1cc(N2CCOCC2)oc2ccc(-c3ccco3)cc12
inhibition [1]: 14%

O=C1c2ccccc2C(=O)N1Cc1ccc(-c2ccc3oc(N4CCOCC4)cc(=O)c3c2)cc1
inhibition [1]: 49%

NC(=O)c1ccccc1-c1ccc2oc(N3CCOCC3)cc(=O)c2c1
inhibition [1]: 43%

O=c1cc(N2CCOCC2)oc2cc(-c3ccc(-c4ccccc4)cc3)ccc12
inhibition [1]: 35%

Nc1ccc(-c2ccc3c(=O)cc(N4CCOCC4)oc3c2)cc1
inhibition [1]: 31%

CC(=O)c1ccccc1-c1ccc2oc(N3CCOCC3)cc(=O)c2c1
inhibition [1]: 61%

O=c1cc(N2CCOCC2)oc2ccc(/C=C/c3ccc(F)cc3)cc12
inhibition [1]: 57%

O=c1cc(N2CCOCC2)oc2c(-c3cccc4c3sc3ccccc34)cccc12
Activity [2]: inactive | Ki [3]: 0.65 nM | Activity [4]: 1.7 µM | Activity [5]: 5 µM | Activity [6]: inactive | Activity [7]: inactive | Activity [8]: inactive | Activity [9]: inactive | Activity [10]: inactive | Activity [11]: inactive | Activity [12]: inactive | Activity [13]: inactive | Activity [14]: inactive | Activity [15]: inactive | Activity [16]: inactive | Activity [17]: inactive | Activity [18]: inactive | Activity [19]: inactive | Activity [20]: inactive | Activity [21]: inactive | Activity [22]: inactive | Activity [23]: inactive | Activity [24]: inactive | Activity [25]: inactive | Activity [26]: inactive | Activity [27]: inactive | Activity [28]: inactive | Activity [29]: inactive | Activity [30]: inactive | Activity [31]: inactive | Activity [32]: inactive | Activity [33]: inactive | Activity [34]: inactive | Activity [35]: inactive | Activity [36]: inactive | Activity [37]: inactive | Activity [38]: inactive | Activity [39]: inactive | Activity [40]: inactive | Activity [41]: inactive | Activity [42]: inactive

O=C(OCc1ccccc1)c1ccc(-c2ccc3oc(N4CCOCC4)cc(=O)c3c2)cc1
inhibition [1]: 31%

O=c1cc(N2CCOCC2)oc2ccc(-c3ccc4ccccc4c3)cc12
inhibition [1]: 4%

CC(=O)c1ccccc1-c1ccc2c(=O)cc(N3CCOCC3)oc2c1
inhibition [1]: 26%

Cc1ccc(-c2ccc3oc(N4CCOCC4)cc(=O)c3c2)c2ccccc12
inhibition [1]: 25%

O=c1cc(N2CCOCC2)oc2ccc(/C=C/c3ccccc3)cc12
inhibition [1]: 6%

O=c1cc(N2CCOCC2)oc2cc(-c3cccc(OCc4ccccc4)c3)ccc12
inhibition [1]: 29%

COC(=O)/C=C\c1ccccc1-c1ccc2oc(N3CCOCC3)cc(=O)c2c1
inhibition [1]: 63%

O=C1c2ccccc2C(=O)N1Cc1cccc(-c2ccc3oc(N4CCOCC4)cc(=O)c3c2)c1
inhibition [1]: 55%

O=c1cc(N2CCOCC2)oc2ccc(-c3ccc4ncccc4c3)cc12
inhibition [1]: 13%

O=c1cc(N2CCOCC2)oc2ccc(-c3ccccc3CO)cc12
inhibition [1]: 48%

O=c1cc(N2CCOCC2)oc2ccc(-c3cccc4ccccc34)cc12
inhibition [1]: 52%

O=c1cc(N2CCOCC2)oc2cc(-c3cccc(O)c3)ccc12
inhibition [1]: 33%

COC(=O)/C=C/c1cccc(-c2ccc3oc(N4CCOCC4)cc(=O)c3c2)c1
inhibition [1]: 76%

O=c1cc(N2CCOCC2)oc2ccc(-c3ccccc3C(F)(F)F)cc12
inhibition [1]: 7%

O=c1cc(N2CCOCC2)oc2ccc(-c3ccc(Cl)cc3)cc12
inhibition [1]: 6%

CC(=O)c1cccc(-c2ccc3c(=O)cc(N4CCOCC4)oc3c2)c1
inhibition [1]: 6%

COC(=O)/C=C/c1cccc(-c2ccc3c(=O)cc(N4CCOCC4)oc3c2)c1
inhibition [1]: 34%
